# Laboratory results taken from ChEMBL document CHEMBL1133021, “1,3,5-Trialkyl-2,4,6-triiodobenzenes: novel X-ray contrast agents for gastrointestinal imaging” (J Med Chem, 2000).
# Tests used:
# [1] = tested on: Cricetinae gen. sp.; assay: Number of hamsters (male) with follicular cell necrosis over the total number of tested at 4.56 g/kg of compound in iodinated form administered orally; 0/5; assay type: functional, Cricetulus griseus
# [2] = tested on: Cricetinae gen. sp.; assay: Number of hamsters (male) with follicular cell mitotic figures above the control value, to that of total number of tested at 4.56 g/kg of compound in iodinated form administered orally; 0/5; assay type: functional, Cricetulus griseus
# [3] = tested on: Cricetinae gen. sp.; assay: Number of hamsters (male) with follicular cell dilation over the total number of tested at 4.56 g/kg of compound in iodinated form administered orally; 0/5; assay type: functional, Cricetulus griseus
# [4] = tested on: Cricetinae gen. sp.; assay: Number of hamsters (female) with follicular cell dilation over the total number of tested at 4.56 g/kg of compound in iodinated form administered orally; 3/3; assay type: functional, Cricetulus griseus
# [5] = tested on: Cricetinae gen. sp.; assay: Number of hamsters (female) with follicular cell necrosis over the total number of tested at 4.56 g/kg of compound in iodinated form administered orally; 0/3; assay type: functional, Cricetulus griseus
# [6] = tested on: Cricetinae gen. sp.; assay: Number of hamsters (male) with follicular cell necrosis over the total number of tested at 4.56 g/kg of compound in iodinated form administered orally; 3/3; assay type: functional, Cricetulus griseus
# [7] = tested on: Cricetinae gen. sp.; assay: Number of hamsters (female) with follicular cell mitotic figures above the control value, to that of total number of tested at 4.56 g/kg of compound in iodinated form administered orally; 3/3; assay type: functional, Cricetulus griseus
# [8] = tested on: Cricetinae gen. sp.; assay: Number of hamsters (male) with follicular cell dilation over the total number of tested at 4.56 g/kg of compound in iodinated form administered orally; 3/3; assay type: functional, Cricetulus griseus
# [9] = tested on: Cricetinae gen. sp.; assay: Number of hamsters (male) with follicular cell mitotic figures above the control value, to that of total number of tested at 4.56 g/kg of compound in iodinated form administered orally; 3/3; assay type: functional, Cricetulus griseus
# [10] = species: Cricetulus griseus; assay: Compound (4 uM) was evaluated for the half-life period in hamster after incubation with microsomes for 60 min; assay type: functional; settings: Microsome
# In short: (§1)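 Liver microsomes from male Sprague-Dawley rat, male golden Syrian hamster or human, incubated with substrate at 4 µM. Duplicate incubates were sampled at 0, 15, 30 and 60 min, quenched with saturated zinc sulfate and extracted with propan-2-ol. Samples were analysed by isocratic reversed-phase C8 HPLC (65% i-PrOH/water, 0.1% TFA). Values were normalized to the 0 min control to derive half-life (n = 2).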
# [11] = species: Cricetulus griseus; assay: Percent of compound (40 uM) present in unmetabolized form in hamsters after incubation with microsomes for 60 min; assay type: functional; settings: Microsome
# In short: (§2)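 Substrate at 40 µM was incubated 60 min with male Sprague-Dawley rat or male golden Syrian hamster liver microsomes, in duplicate, with sampling at 0, 15, 30 and 60 min. Aliquots were zinc sulfate-quenched, propan-2-ol-extracted and run on isocratic reversed-phase C8 HPLC. Intact drug is expressed relative to 0 min control values.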
# [12] = species: Rattus norvegicus; assay: Compound (4 uM) was evaluated for the half-life period in rats after incubation with microsomes for 60 min; assay type: functional; settings: Microsome; in short: as §1
# [13] = species: Rattus norvegicus; assay: Percent of compound (40 uM) present in unmetabolized form in rats after incubation with microsomes for 60 min; assay type: functional; settings: Microsome; in short: as §2
# [14] = tested on: Mus musculus; assay: Mortality observed in mouse tested for murine toxicity after a single dose of compound (7.00 g/kg) containing iodinated form (4.56 g/kg) of it, administered as 40 mL/kg solution; 0/3; assay type: functional
# In short: (§3)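 Mice, 3 per dose group, received a single oral dose of the test agent as a mineral oil-in-water emulsion. Doses were 10, 20 or 40 mL/kg, about 1-, 2- and 4-fold the anticipated human dose of 114 mg I/mL. Emulsion vehicle alone at 40 mL/kg was the control. Clinical signs and mortality were checked several times on the dosing day, then daily for 7 days. Body weight was taken at 24 h and 1 week, and survivors were necropsied on day 7. Read-out was deaths over animals dosed.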
# [15] = tested on: Mus musculus; assay: Toxicity in mice evaluated, after a single dose of compound containing 1.14 g/kg of iodinated form administered as 10 mL/kg solution; NT=No toxicity; assay type: organism-based; settings: in vivo, 1140 mg/kg; in short: as §3
# [16] = tested on: Mus musculus; assay: Toxicity in mice evaluated, after a single dose of compound containing 2.28 g/kg of iodinated form administered as 20 ml/kg solution; NT=No toxicity; assay type: organism-based; settings: in vivo, 2280 mg/kg; in short: as §3
# [17] = species: Homo sapiens; assay: Compound (4 uM) was evaluated for the half-life period in humans after incubation with microsomes for 60 min; settings: Microsome
# [18] = tested on: Cricetinae gen. sp.; assay: Number of hamsters (female) with follicular cell dilation over the total number of tested at 4.56 g/kg of compound in iodinated form administered orally; 1/3; assay type: functional, Cricetulus griseus
# [19] = tested on: Cricetinae gen. sp.; assay: Number of hamsters (female) with follicular cell necrosis over the total number of tested at 4.56 g/kg of compound in iodinated form administered orally; 1/6; assay type: functional, Cricetulus griseus
# [20] = tested on: Cricetinae gen. sp.; assay: Number of hamsters (male) with follicular cell necrosis over the total number of tested at 4.56 g/kg of compound in iodinated form administered orally; 0/3; assay type: functional, Cricetulus griseus
# [21] = tested on: Cricetinae gen. sp.; assay: Number of hamsters (female) with follicular cell mitotic figures above the control value, to that of total number of tested at 4.56 g/kg of compound in iodinated form administered orally; 1/3; assay type: functional, Cricetulus griseus
# [22] = tested on: Cricetinae gen. sp.; assay: Number of hamsters (male) with follicular cell dilation over the total number of tested at 4.56 g/kg of compound in iodinated form administered orally; 1/3; assay type: functional, Cricetulus griseus
# [23] = tested on: Cricetinae gen. sp.; assay: Number of hamsters (male) with follicular cell mitotic figures above the control value, to that of total number of tested at 4.56 g/kg of compound in iodinated form administered orally; 1/3; assay type: functional, Cricetulus griseus
# [24] = tested on: Mus musculus; assay: Mortality observed in mouse tested for murine toxicity after a single dose of compound (8.49 g/kg) containing iodinated form (4.56 g/kg) of it, administered as 40 mL/kg solution; 0/3; assay type: functional; in short: as §3
# [25] = tested on: Mus musculus; assay: Mortality observed in mouse tested for murine toxicity, 7 days after a single dose of compound containing 3.27g/kg of iodinated form, administered as 20 ml/kg solution; assay type: functional; in short: as §3
# [26] = tested on: Mus musculus; assay: Mortality observed in mouse tested for murine toxicity, 7 days after a single dose of compound containing 6.53 g/kg of iodinated form, administered as 40 mL/kg solution; assay type: functional; in short: as §3
# [27] = tested on: Mus musculus; assay: Mortality observed in mouse tested for murine toxicity after a single dose of compound (12.5 g/kg) containing iodinated form (3.81 g/kg) of it, administered as 10 mL/kg solution; 3/3; assay type: functional
# [28] = tested on: Mus musculus; assay: Mortality observed in mouse tested for murine toxicity after a single dose of compound (2.80 g/kg) containing iodinated form (0.853 g/kg) of it, administered as 10 mL/kg solution; 1/3; assay type: functional
# [29] = tested on: Mus musculus; assay: Mortality observed in mouse tested for murine toxicity after a single dose of compound (5.34 g/kg) containing iodinated form (1.63 g/kg) of it, administered as 10 mL/kg solution; 3/3; assay type: functional
# [30] = tested on: Mus musculus; assay: Mortality observed in mouse tested for murine toxicity after a single dose of compound (6.26 g/kg) containing iodinated form (1.91 g/kg) of it, administered as 10 mL/kg solution; 1/3; assay type: functional
smiles,measurement,setting,value
CC(C)CCCCCc1c(I)c(CCCCCC(C)C)c(I)c(CCCCCC(C)C)c1I,Necrosis,[1],0
same,Mitotic figures,[2],0
same,Dilation,[3],0
CCCCCCC(C)Oc1c(I)cc(I)cc1I (configuration not stated),Dilation,[4],3
same,Necrosis,[5],0
same,Necrosis,[6],2
same,Mitotic figures,[7],3
same,Dilation,[8],3
same,Mitotic figures,[9],3
same,T1/2,[10],15 min
same,Intact,[11],73%
same,T1/2,[12],36 min
same,Intact,[13],73%
same,Mortality,[14],0 number of descendants/number of tested
same,Toxicity,[15],Not toxic
same,Toxicity,[16],Not toxic
same,T1/2,[17],132 min
CCCCCCc1c(I)c(CCCCCC)c(I)c(CCCCCC)c1I,Dilation,[18],0
same,Necrosis,[19],0
same,Necrosis,[20],0
same,Mitotic figures,[21],0
same,Dilation,[22],1
same,Mitotic figures,[23],1
same,Mortality,[24],0 number of descendants/number of tested
same,Toxicity,[15],Not toxic
same,Toxicity,[16],Not toxic
CCOC(=O)CCCCCCCCC(C)c1ccc(I)cc1 (configuration not stated) [IOPHENDYLATE],Mortality,[25],100%
same,Mortality,[26],100%
same,Mortality,[27],3 number of descendants/number of tested
same,Mortality,[28],1 number of descendants/number of tested
same,Mortality,[29],3 number of descendants/number of tested
same,Mortality,[30],1 number of descendants/number of tested
